Bioassay records (PubChem BioAssay)
An excerpt weighted towards active compounds, which were near 5.8% of everything screened.
ROMK primary = ROMK potassium channel modulators, primary screen, cell-based, thallium flux, MLSMR library | Tet-inducible ROMK, thallium flux fluorescence; actives lie on both sides | 2% of 130,000 active | AID 1918, 2009 | B-score at 10 µM | ATP-sensitive inward rectifier potassium channel 1 (Homo sapiens), P48048;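 active = signal ratio slope over the read window, or its plate-corrected B-score, at least 3 SD from the plate mean, either direction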;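 also: B-score of the F/F0 ratio slope over 7 to 12 s after thallium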
Target sequence (P48048 whole entry, looked up): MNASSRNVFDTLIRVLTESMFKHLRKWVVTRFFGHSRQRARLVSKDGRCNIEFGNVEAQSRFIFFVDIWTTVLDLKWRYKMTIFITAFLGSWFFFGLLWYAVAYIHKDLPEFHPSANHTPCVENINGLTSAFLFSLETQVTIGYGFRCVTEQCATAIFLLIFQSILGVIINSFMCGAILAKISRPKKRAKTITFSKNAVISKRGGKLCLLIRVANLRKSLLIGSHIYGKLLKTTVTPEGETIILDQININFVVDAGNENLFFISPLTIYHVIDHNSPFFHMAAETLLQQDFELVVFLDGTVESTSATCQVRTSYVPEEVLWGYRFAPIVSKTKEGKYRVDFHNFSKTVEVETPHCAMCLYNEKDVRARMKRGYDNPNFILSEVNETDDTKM
14-3-3 Bad PPI = inhibitors of 14-3-3 zeta/Bad binding, primary screen, biochemical, TR-FRET, bovine 14-3-3 zeta; 14-3-3 protein zeta/delta (Bos taurus), P63103; TR-FRET 14-3-3zeta/Dy647-pBad peptide displacement, 1 h; inhibition, % at 21.7 µM; 0.71% of 220,000 active;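 active = inhibition above about 70%, limit read from the data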;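 also: 0% = full 14-3-3 plus peptide FRET controls and 100% = background without 14-3-3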
RBBP9 inh = human RBBP9 inhibitors, primary screen, biochemical, fluorescence polarization, FP-Rh probe, HTS. Serine hydrolase RBBP9 (Homo sapiens), O75884. 0.2% of 220,000 active. inhibition, % at 7.94 µM. recombinant RBBP9;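 active = inhibition above the campaign mean of all tested compounds plus 3 SD, cut at about 14% in these data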;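 also: plate controls were DMSO wells with RBBP9 for no effect and wells lacking RBBP9 protein for full effect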
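Material: RBBP9 protein. Amount: RBBP9 at 2.5 µM in dispensed solution, before mixing. Schedule: 30 min then 45 min, 25 °C. Medium: Tris buffer pH 8.0, NaCl, Pluronic. Measured by: fluorescence polarization. Measure: percent inhibition from mP, scaled between DMSO and no-protein wells. Replication: one well per compound.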
NCF1 inh = p47phox/p22phox peptide binding inhibitors, primary screen, biochemical, uHTS, NADPH oxidase regulatory subunit | Neutrophil cytosol factor 1 (Homo sapiens), P14598 | fluorescence polarization, 2 h | inhibition, % at 24.7 µM | 0.53% of 220,000 active | AID 1274, 2008;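 active = inhibition above about 30%, limit read from the data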;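 also: 0% = p47phox with labelled peptide and 100% = labelled peptide alone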
WT yeast gro inh = growth inhibition of WT strain, primary screen, mitochondrial fusion inhibitor project, WT and mutant strains, chemical genetic; mitochondrial fusion phenotypic screen; inhibition, % at 10 µM; 2.1% of 190,000 active; AID 1362, 2008; in the data active = inhibition above about 58%; tested in S. cerevisiae
Cl transport mod = KCC2 cotransporter modulators, thallium flux, primary screen, cell-based, HEK293 KCC2, FluoZin-2 fluorescence, MLSMR; Solute carrier family 12 member 5 (Homo sapiens), Q9H2X9; KCC2 cells, thallium flux FluoZin-2 fluorescence; 2.2% of 190,000 active; B-score of Tl+ flux slope (higher = more flux/activation; lower = inhibition) at 10 µM;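 active = thallium flux slope and its plate-corrected score both differing from the plate sample mean at a set confidence after two filtering rounds, in either direction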;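 also: slope of fluorescence scaled to starting intensity during 10 to 20 s after thallium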
The depositor's hits bear a star; · = not tested or not shown; [ ] = dose if it differs, or a comment.

SMILES	ROMK primary	14-3-3 Bad PPI	RBBP9 inh	NCF1 inh	WT yeast gro inh	Cl transport mod
CC(C)Oc1ccc(C(=O)NC(Cc2c[nH]c3ccccc23)C(=O)NN)cc1 (centres undefined)	-0.616	-4.8	-5.0	-5.4	·	-0.888
Cc1ccc(NC(=O)c2ccco2)c(NC(=O)C2CCCO2)c1 (centres undefined)	0.148	0.1	-2.5	2.7	0.0	0.308
O=C(CN1C(=O)/C(=C2\SC(=S)N(C3CCS(=O)(=O)C3)C2=O)c2ccccc21)Nc1ccccc1 (centres undefined)	·	81.3*[fluorescence artefact?]	-3.4	68.9*	6.5	-0.0508
CCCN1C(=O)c2cc(C(=O)O)ccc2C1O (centres undefined)	·	82.5*	1.2	-8.4	4.8	0.31
Cc1cccc(/C(N)=N/OC(=O)N2c3ccccc3Sc3ccccc32)c1	·	-7.0	1.1	-18.6	66.7*	-0.515
Cc1ccc(NC2=NCCC2)cc1Cl	·	-2.7	-8.7	-2.4	0.6	0.00317
Cc1ccc(S(=O)(=O)N2CCN(c3ccnc4cc(Cl)ccc34)CC2)cc1	0.617	-1.2	-14.0	-5.0	65.5*	-0.575
CCOC(=S)SCC(=O)Nc1nc(C)c(C)s1	·	-0.8	-5.0	-6.2	·	0.306
CCOc1ccc(Cc2nnc(SCC(=O)c3ccc(OC)cc3)o2)cc1	·	10.2	-9.0	7.1	2.2	0.642
Cc1cccc(C)c1OCCOC(=O)c1n[nH]c2ccccc12	-0.768	89.0*	-11.6	-6.4	67.4*	-0.0478
OCCC1CN(Cc2cnc(-c3cccc4ccccc34)nc2)CCN1C1CCCCC1 (centres undefined)	-0.193	-10.0	-1.6	0.0	0.7	-0.924
O=C(Oc1cc(Cl)cc(Cl)c1)c1cnc2n(c1=O)CCS2	·	0.6	1.2	-0.8	·	-0.131
O=C1NCN(c2ccccc2)C12CCN(CCCC(c1ccc(F)cc1)c1ccc(F)cc1)CC2	-0.8	-10.9	4.0	14.8	73.3*	-0.111
CC(C)Oc1cccc(C(=O)NC2=NCCS2)c1	0.616	79.7*	-2.9	6.1	36.2	1.35
Cc1ccccc1C(=O)Nc1ccc2c(C#N)c3nc4ccccc4nc3n2c1	·	89.0*[fluorescence artefact?]	-8.7	33.5*	21.3	0.491
CCC1CCCCN1c1cc(C)nc2cc(-c3cccc(C)c3)nn12 (centres undefined)	·	11.1	-7.4	-8.6	88.8*	-0.883
CC(C)=CCN1CCN(Cc2cccn2-c2ccccn2)CC1CCO (centres undefined)	-0.00762	-7.0	-6.7	-11.8	-16.3	1.18
c1ccc2c(CSc3nnc(-c4ccncc4)o3)cccc2c1	·	78.0*	-4.5	-9.6	-5.0	·
O=C(c1ccccc1)N1CCN(C2CCCCCC2)CC1	-0.484	72.3*	-4.7	-5.5	-8.6	0.193
CCc1nn2cc(C(=O)c3cc(Cl)ccc3O)cnc2c1-c1ccc(F)cc1	·	12.1	-6.1	9.3	80.8*	-0.62
c1ccc(CCCNc2ncnc3nc[nH]c23)cc1	·	16.3	-3.0	-1.3	-10.5	-0.242
Nc1ccccc1Oc1ccc2ccccc2c1	0.744	-14.5	-4.4	-6.5	-5.0	0.0632
O=C(NCCCn1ccnc1)c1nn2c(C(F)(F)F)cc(-c3ccccc3)nc2c1Cl	-1.16	-18.0	-1.9	0.8	-4.5	-0.151
CC(Nc1ccc(Cl)cc1)c1cc(Cl)ccc1O (centres undefined)	-1.38	-0.5	-7.0	-7.9	74.5*	-0.00308
CCCn1c2c(c(=N)c3c1CCC3)CCCC2	0.427	21.4	-2.8	-6.2	10.4	0.000284
COc1ccc(C(=O)Nc2ccccc2C(=O)NC(Cc2c[nH]c3ccccc23)C(=O)O)cc1 (centres undefined)	-0.406	10.7	-3.5	-23.4	-2.1	-0.897
O=c1c2ccccc2sn1-c1cc(S(=O)(=O)N2CCOCC2)ccc1N1CCOCC1	-1.63	73.9*	44.8*	73.6*	1.8	·
Clc1ccc(-n2nnnc2-c2cnc3ccc(Cl)cc3c2-c2ccccc2)cc1	0.48	-0.1	2.4	-6.1	·	0.00576
CCSc1ncc(/C=N/Nc2ccc(Cl)cc2)n1C	·	0.6	3.0	-4.8	29.9	-0.834
CCNC(=S)NNC(=O)c1cc(-c2ccc(OCC)cc2)nc2ccccc12	-0.374	-1.5	-9.7	-17.6	65.9*	0.169
